# pIC50: −log10 of the molar value. Active and inactive are the calls of the source. The calls are words filed in the database; no cut-off is given here.
# Experiments:
# [1] = test system: Entamoeba histolytica; test: […] activity against Entamoeba histolytica HM-1:IMSS trophozoites after 72 hrs by microdilution method; assay type: functional, organism-based
# How it was run: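 E. histolytica trophozoites in TYIS-33 medium; DMSO stocks (1 mg/mL) twofold serially diluted, 1.7×10^4 amoebae/well, nitrogen-gassed, 37 °C for 72 h. Methanol-fixed, eosin-stained, dye released in 0.1 N NaOH, OD 490 nm. Triplicate per concentration, repeated thrice. % inhibition vs log concentration, IC50 from linear regression; metronidazole as reference.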
# [2] = Inhibition of beta-haematin formation after 24 hrs by microtiter plate assay; assay type: functional
# How it was run: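 Compound mixed with haemin (1 mg/mL in DMSO), water and 0.5 M acetate buffer at pH 4.7, then incubated 24 h. Unreacted haemin removed by three DMSO washes with centrifugation at 1500 g. β-haematin dissolved in 2 M NaOH, diluted twofold, absorbance read at 405 nm. IC50 taken from the data. Chloroquine and quinine as positive controls; at least triplicate.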
# [3] = Inhibition of beta-haematin formation at 100 uM after 24 hrs by microtiter plate assay; assay type: functional
# [4] = test system: Plasmodium falciparum; test: Antimicrobial activity against chloroquine-sensitive Plasmodium falciparum 3D7 assessed as inhibition of [3H] hypoxanthine incorporation after 24 hrs by scintillation counting; assay type: functional, organism-based
# How it was run: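 Synchronized ring-stage 3D7 culture at 0.5% parasitemia and 1% haematocrit in supplemented RPMI-1640, exposed to serially diluted DMSO stocks for 24 h. [3H]-hypoxanthine added at 0.5 µCi/well for a further 24 h, then DNA harvested onto filter mats and counted by β-scintillation. IC50 from log sigmoid dose-response curves. At least triplicate; chloroquine and quinine as references.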
# [5] = Toxicity in human RBC assessed as hemolysis at 100 uM after 48 hrs; assay type: cell-based, Erythrocyte; settings: red blood cells (RBC), read-out: Activity
# How it was run: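 Fresh human red blood cells at 1% haematocrit in culture medium, incubated 48 h with compound at 100 μM, absorbance read at 412 nm. % haemolysis calculated against 0.5% Triton X100 as the 100% control. At least triplicate, mean ± s.d.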
# [6] = test system: Plasmodium falciparum; test: Inhibition of Plasmodium falciparum falcipain
# [7] = test system: Plasmodium falciparum; test: Antimicrobial activity against chloroquine-sensitive Plasmodium falciparum 3D7 assessed as inhibition of [3H] hypoxanthine incorporation at 100 uM after 24 hrs by scintillation counting; assay type: functional
# [8] = test system: Plasmodium falciparum; test: Inhibition of Plasmodium falciparum cysteine protease
# [9] = test system: Radical scavenging activity; test: Antioxidant activity assessed as DPPH radical scavenging activity at 80 uM after 30 mins; assay type: functional
# How it was run: (§1)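 Compounds added to DPPH• in methanol, kept in the dark at room temperature for 30 min, absorbance read at 540 nm. Scavenging given as % decrease in absorbance relative to a drug-free DPPH• control, with a MeOH/DMSO background control. Ascorbic acid as comparator; triplicate.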
# [10] = Cytotoxicity against human MCF7 cells assessed as cell growth inhibition at 50 uM after 48 hrs by MTT assay; assay type: cell-based; settings: read-out: GI
# How it was run: (§2)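 MCF-7 cells grown in DMEM with 10% FCS and penicillin/streptomycin, seeded at 1.2×10^4 cells/well and grown 48 h before treatment. Stocks prepared in 20% (v/v) DMSO and diluted in medium. After 48 h at 37 °C, MTT (5 mg/mL) added for 4 h, formazan dissolved in DMSO, A570 read with 655 nm reference. Viability relative to untreated cells; triplicate.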
# [11] = test system: MCF7; test: Cytotoxicity against human MCF7 cells assessed as cell growth inhibition after 48 hrs by MTT assay; assay type: cell-based; settings: mcf7, 48 h; how it was run: as §2
# [12] = Cytotoxicity against human MCF7 cells assessed as cell growth inhibition at 100 uM after 48 hrs by MTT assay; assay type: cell-based; settings: read-out: GI; how it was run: as §2
# [13] = test system: Entamoeba histolytica; test: Ratio of metronidazole IC50 to compound IC50 for Entamoeba histolytica HM-1:IMSS trophozoites; assay type: functional
# [14] = test system: MCF7; test: Cytotoxicity against human MCF7 cells after 48 hrs by MTT assay; assay type: cell-based; settings: MCF7, 48 h; how it was run: as §2
# [15] = test system: Plasmodium falciparum; test: Antimicrobial activity against chloroquine-resistant Plasmodium falciparum FCB1; assay type: functional, organism-based; settings: FcB1/Columbia
# [16] = test system: Radical scavenging activity; test: Antioxidant activity assessed as DPPH radical scavenging activity after 30 mins; assay type: functional; how it was run: as §1
Structure (SMILES),pIC50 [1],pIC50 [2],inhibition [3] [%],pIC50 [4],"hemolysis at 48 h, 100 µM [5] [%]",inhibition [6],inhibition at 100 µM [7] [%],inhibition [8],Activity [9] [%],"inhibition at 48 h, 50 µM [10] [%]",Activity [11],"inhibition at 48 h, 100 µM [12] [%]",Ratio IC50 [13],pIC50 [14],pIC50 [15],pIC50 [16]
C/C(=C\c1cc2cc(C)ccc2nc1Cl)C(=O)c1cccc(Br)c1,5.55,< 4.00,13.3,< 4.00,1.53,inactive,51.1,inactive,–,–,–,–,–,–,–,–
C/C(=C\c1cc2ccc(C)cc2nc1Cl)C(=O)c1cccc(Cl)c1,5.15,< 4.00,5.64,4.30,1.44,inactive,–,inactive,0.78,–,–,–,–,–,–,–
Cc1ccc2cc(/C=C/C(=O)c3ccccn3)c(Cl)nc2c1,7.30,< 4.00,15,4.50,0.47,inactive,–,inactive,–,36,Dose-dependent effect,66,29.2,4.12,–,–
O=C(/C=C/c1cc2ccccc2nc1Cl)c1ccccn1,5.28,< 4.00,12.3,4.50,1.1,inactive,–,inactive,–,–,–,–,–,–,–,–
Cc1ncc([N+](=O)[O-])n1CCO [METRONIDAZOLE],5.84,–,–,–,–,–,–,–,–,–,–,–,–,< 4.00,–,–
CCN(CC)CCCC(C)Nc1ccnc2cc(Cl)ccc12 (configuration not stated) [CHLOROQUINE],–,4.60,–,–,0.72,–,–,–,4.06,–,–,–,–,–,–,–
Cc1ccc2nc(Cl)c(/C=C/C(=O)c3ccccn3)cc2c1,5.84,< 4.00,11.5,4.50,1.55,inactive,–,inactive,–,–,–,–,–,–,–,–
O=C(/C=C/c1cc2ccccc2nc1Cl)c1ccc(Br)cc1,5.47,< 4.00,13.6,4.35,2.2,inactive,–,inactive,–,–,–,–,–,–,–,–
C/C(=C\c1cc2ccc(C)cc2nc1Cl)C(=O)c1cccc(Br)c1,7.05,< 4.00,10.5,4.33,1.04,inactive,–,inactive,2.27,–,–,–,16,< 4.00,–,–
C/C(=C\c1cc2ccccc2nc1Cl)C(=O)c1cccc(Br)c1,5.44,< 4.00,9.35,< 4.00,2.17,inactive,34.3,inactive,1.43,–,–,–,–,–,–,–
O=C(/C=C/c1cc2ccccc2nc1Cl)c1ccc(Cl)cc1,7.30,< 4.00,19.5,4.41,1.74,inactive,–,inactive,3.69,–,–,–,29.2,< 4.00,< 3.70,–
Cc1ccc2nc(Cl)c(/C=C/C(=O)c3ccc(Br)cc3)cc2c1,5.39,< 4.00,55.4,4.13,1.4,inactive,–,inactive,–,–,–,–,–,–,–,–
Cc1ccc2cc(/C=C/C(=O)c3ccc(Cl)cc3)c(Cl)nc2c1,5.16,–,–,–,–,inactive,–,inactive,–,–,–,–,–,–,< 3.70,–
Cc1ccc2cc(/C=C/C(=O)c3cccc(Br)c3)c(Cl)nc2c1,5.12,< 4.00,27.5,4.22,1.09,inactive,–,inactive,–,–,–,–,–,–,–,–
C/C(=C\c1cc2cc(C)ccc2nc1Cl)C(=O)c1cccc(Cl)c1,7.22,< 4.00,14.4,< 4.00,1.24,inactive,8.74,inactive,–,–,–,–,–,< 4.00,–,–
O=C1O[C@H]([C@@H](O)CO)C(O)=C1O [ASCORBIC ACID],–,–,–,–,–,–,–,–,–,–,–,–,–,–,–,4.70
Cc1ccc2nc(Cl)c(/C=C/C(=O)c3cccc(Br)c3)cc2c1,5.99,< 4.00,14.9,4.30,1.68,inactive,–,inactive,–,–,–,–,–,< 4.00,–,–
C=C[C@H]1C[N@@]2CC[C@H]1C[C@H]2[C@H](O)c1ccnc2ccc(OC)cc12 [QUININE],–,–,–,–,1.22,–,–,–,–,–,–,–,–,–,–,–
O=C(/C=C/c1cc2ccccc2nc1Cl)c1cccc(Br)c1,5.46,< 4.00,16,< 4.00,1.38,inactive,61.2,inactive,–,–,–,–,–,–,–,–
C=C[C@H]1CN2CC[C@H]1C[C@H]2[C@H](O)c1ccnc2ccc(OC)cc12 [QUININE],–,4.18,–,6.85,–,–,–,–,2.65,–,–,–,–,–,–,–

# From ChEMBL document CHEMBL1781903, “Antiprotozoal activity of chloroquinoline based chalcones” (Eur J Med Chem, 2011)
